According to ChEMBL document CHEMBL3400073, “Design, synthesis and biological evaluation of new hybrid anticonvulsants derived from N-benzyl-2-(2,5-dioxopyrrolidin-1-yl)propanamide and 2-(2,5-dioxopyrrolidin-1-yl)butanamide derivatives” (Bioorg Med Chem, 2015):
The source made the active and inactive calls. No cut-off for these calls is given here.

Legend:
Mus musculus [1] = test: Neurological toxicity in Albino Swiss CD1 mouse at 100 mg/kg, ip after 0.5 hrs by rotarod test; assay type: organism-based; set-up: dose 100 mg/kg, route intraperitoneal; conditions: in vivo
In short: (§1)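 Mice were trained on a 2 cm rod for 3 min, with unlimited trials, at least 24 h before testing. Each was then dosed ip at 100 mg/kg and tested at 10 rpm 0.5 h or 2 h later, in groups of 4. Failure to stay on the rod for at least 1 min indicated neurotoxicity.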

Mus musculus [2] = test: Anticonvulsant activity in Albino Swiss CD1 mouse at 100 mg/kg, ip after 2 hrs by maximal electroshock test; assay type: functional, organism-based; set-up: dose 100 mg/kg
In short: (§2)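 Male CD-1 mice, 16–26 g, in groups of 4, each mouse used once, were given 100 mg/kg ip (0.1 mL/10 g, methylcellulose vehicle). MES used 25 mA, 500 V, 50 Hz delivered by ear electrodes for 0.2 s, and absence of hindlimb tonic extension counted as protection. In scPTZ, mice without clonic convulsions over 30 min of observation counted as protected. Both tests were run 0.5 h or 2 h after dosing.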

Mus musculus [3] = test: Anticonvulsant activity in intraperitoneally dosed Albino Swiss CD1 mouse by subcutaneous pentylenetetrazole test; assay type: functional
In short: (§3)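 Male CD-1 mice were dosed ip (0.1 mL/10 g, methylcellulose vehicle), at least four dose groups of 6 mice each. Protection in MES meant no hindlimb tonic extension after a 25 mA, 50 Hz, 0.2 s ear-electrode shock. Protection in scPTZ meant no clonus over 30 min.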

Mus musculus [4] = test: Neurological toxicity in Albino Swiss CD1 mouse at 100 mg/kg, ip after 2 hrs by rotarod test; assay type: organism-based; set-up: dose 100 mg/kg, route intraperitoneal; conditions: in vivo; in short: as §1
Mus musculus [5] = test: Anticonvulsant activity in intraperitoneally dosed Albino Swiss CD1 mouse by maximal electroshock test; assay type: functional; conditions: Albino Swiss CD1, ip; in short: as §3
Mus musculus [6] = test: Anticonvulsant activity in Albino Swiss CD1 mouse at 100 mg/kg, ip after 2 hrs by subcutaneous pentylenetetrazole test; assay type: functional, organism-based; set-up: dose 100 mg/kg; in short: as §2
Mus musculus [7] = test: Anticonvulsant activity in intraperitoneally dosed Albino Swiss CD1 mouse assessed as time to peak effect by maximal electroshock test; assay type: functional
[8] = Neurological toxicity in intraperitoneally dosed Albino Swiss CD1 mouse by rotarod test; assay type: organism-based; conditions: in vivo, ip
In short: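 Mice trained on the rotarod were given various ip doses, four groups in all, and tested at 10 rpm. Failure to stay on the rod for at least 1 min indicated neurotoxicity.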

Mus musculus [9] = test: Anticonvulsant activity in intraperitoneally dosed Albino Swiss CD1 mouse assessed as time to peak effect after 2 hrs by subcutaneous pentylenetetrazole test; assay type: functional
Mus musculus [10] = test: Anticonvulsant activity in intraperitoneally dosed Albino Swiss CD1 mouse after 0.5 hrs by subcutaneous pentylenetetrazole test; assay type: functional; in short: as §3
Mus musculus [11] = test: Anticonvulsant activity in intraperitoneally dosed Albino Swiss CD1 mouse after 0.5 hrs by maximal electroshock test; assay type: functional; in short: as §3
Mus musculus [12] = species on record: Mus musculus; test: Protective index, ratio of neurotoxic TD50 in Albino Swiss CD1 mouse by rotarod test to anticonvulsant ED50 in Albino Swiss CD1 mouse by maximal electroshock test
In short: (§4)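 The protective index is the rotarod TD50 divided by the MES or scPTZ ED50. Each value came from ip dosing in male CD-1 mice with probit analysis, and the reference drugs were tested under the same conditions.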

Mus musculus [13] = test: Protective index, ratio of neurotoxic TD50 in Albino Swiss CD1 mouse by rotarod test to anticonvulsant ED50 in Albino Swiss CD1 mouse by subcutaneous pentylenetetrazole test; in short: as §4
Mus musculus [14] = test: Anticonvulsant activity in intraperitoneally dosed Albino Swiss CD1 mouse after 2 hrs by subcutaneous pentylenetetrazole test; assay type: functional; in short: as §3
Mus musculus [15] = test: Anticonvulsant activity in Albino Swiss CD1 mouse at 100 mg/kg, ip after 0.5 hrs by maximal electroshock test; assay type: functional, organism-based; set-up: dose 100 mg/kg; in short: as §2
Mus musculus [16] = test: Anticonvulsant activity in Albino Swiss CD1 mouse at 100 mg/kg, ip after 0.5 hrs by subcutaneous pentylenetetrazole test; assay type: functional, organism-based; set-up: dose 100 mg/kg; in short: as §2

Compound: CCC(C(=O)NCc1ccc(C(F)(F)F)cc1)N1C(=O)CCC1=O (racemic)
- Activity (Mus musculus [1]): Non-toxic
- Activity (Mus musculus [2]): inactive
- ED50 (Mus musculus [3]): 80.4 mg/kg
- Activity (Mus musculus [4]): Non-toxic
- ED50 (Mus musculus [5]): 69.4 mg/kg
- Activity (Mus musculus [6]): inactive
- Time (Mus musculus [7]): 0.5 h
- TD50 [8]: 112 mg/kg
- Time (Mus musculus [9]): 0.5 h
- MED50 (Mus musculus [10]): 100 mg/kg
- MED50 (Mus musculus [11]): 100 mg/kg
- Ratio TD50/ED50 (Mus musculus [12]): 1.62
- Ratio TD50/ED50 (Mus musculus [13]): 1.4

Compound: CCC(C(=O)NCc1ccc(Cl)cc1)N1C(=O)CCC1=O (racemic)
- Activity (Mus musculus [1]): Non-toxic
- Activity (Mus musculus [2]): inactive
- ED50 (Mus musculus [3]): 50.8 mg/kg
- Activity (Mus musculus [4]): Non-toxic
- ED50 (Mus musculus [5]): 95.3 mg/kg
- Time (Mus musculus [7]): 0.5 h
- TD50 [8]: 174 mg/kg
- Time (Mus musculus [9]): 0.5 h
- MED50 (Mus musculus [10]): 100 mg/kg
- MED50 (Mus musculus [11]): 100 mg/kg
- Ratio TD50/ED50 (Mus musculus [12]): 1.83
- MED50 (Mus musculus [14]): 100 mg/kg
- Ratio TD50/ED50 (Mus musculus [13]): 3.43

Compound: CCC(C(=O)NCc1ccccc1C(F)(F)F)N1C(=O)CCC1=O (racemic)
- Activity (Mus musculus [1]): Non-toxic
- Activity (Mus musculus [2]): inactive
- Activity (Mus musculus [4]): Non-toxic
- ED50 (Mus musculus [5]): > 150 mg/kg
- Activity (Mus musculus [15]): inactive
- Time (Mus musculus [7]): 0.5 h
- Time (Mus musculus [9]): 0.5 h
- Activity (Mus musculus [16]): inactive
- MED50 (Mus musculus [14]): 100 mg/kg

Compound: CC1CC(=O)N(C(C)C(=O)NCc2ccccc2)C1=O (racemic)
- Activity (Mus musculus [1]): Non-toxic
- Activity (Mus musculus [2]): inactive
- ED50 (Mus musculus [3]): 78.3 mg/kg
- Activity (Mus musculus [4]): Non-toxic
- ED50 (Mus musculus [5]): 106 mg/kg
- Activity (Mus musculus [6]): inactive
- Time (Mus musculus [7]): 0.5 h
- TD50 [8]: 355 mg/kg
- Time (Mus musculus [9]): 0.5 h
- MED50 (Mus musculus [10]): 100 mg/kg
- MED50 (Mus musculus [11]): 100 mg/kg
- Ratio TD50/ED50 (Mus musculus [12]): 3.34
- Ratio TD50/ED50 (Mus musculus [13]): 4.54

Compound: CCC(C(=O)NCc1ccccc1)N1C(=O)CCC1=O (racemic)
- Activity (Mus musculus [1]): Non-toxic
- Activity (Mus musculus [2]): inactive
- ED50 (Mus musculus [3]): 90.3 mg/kg
- Activity (Mus musculus [4]): Non-toxic
- ED50 (Mus musculus [5]): 73.3 mg/kg
- Activity (Mus musculus [6]): inactive
- Time (Mus musculus [7]): 0.5 h
- TD50 [8]: 312 mg/kg
- Time (Mus musculus [9]): 0.5 h
- MED50 (Mus musculus [10]): 100 mg/kg
- MED50 (Mus musculus [11]): 100 mg/kg
- Ratio TD50/ED50 (Mus musculus [12]): 4.26
- Ratio TD50/ED50 (Mus musculus [13]): 3.46

Compound: CCC(C(=O)NCc1ccc(F)cc1)N1C(=O)CCC1=O (racemic)
- Activity (Mus musculus [1]): Non-toxic
- Activity (Mus musculus [2]): inactive
- ED50 (Mus musculus [3]): 83.4 mg/kg
- Activity (Mus musculus [4]): Non-toxic
- Activity (Mus musculus [15]): inactive
- Activity (Mus musculus [6]): inactive
- Time (Mus musculus [7]): 0.5 h
- TD50 [8]: 268 mg/kg
- Time (Mus musculus [9]): 0.5 h
- MED50 (Mus musculus [10]): 100 mg/kg
- Ratio TD50/ED50 (Mus musculus [13]): 3.22

Compound: CCC(C(=O)NCc1ccccc1Cl)N1C(=O)CCC1=O (racemic)
- Activity (Mus musculus [1]): Non-toxic
- Activity (Mus musculus [2]): inactive
- ED50 (Mus musculus [3]): 76.4 mg/kg
- Activity (Mus musculus [4]): Non-toxic
- ED50 (Mus musculus [5]): 113 mg/kg
- Time (Mus musculus [7]): 0.5 h
- TD50 [8]: 418 mg/kg
- Time (Mus musculus [9]): 0.5 h
- MED50 (Mus musculus [10]): 100 mg/kg
- MED50 (Mus musculus [11]): 100 mg/kg
- Ratio TD50/ED50 (Mus musculus [12]): 3.7
- MED50 (Mus musculus [14]): 100 mg/kg
- Ratio TD50/ED50 (Mus musculus [13]): 5.47

Compound: CCC(C(=O)NCc1cccc(Cl)c1)N1C(=O)CCC1=O (racemic)
- Activity (Mus musculus [1]): Non-toxic
- Activity (Mus musculus [2]): inactive
- ED50 (Mus musculus [3]): 78.8 mg/kg
- Activity (Mus musculus [4]): Non-toxic
- ED50 (Mus musculus [5]): 96.5 mg/kg
- Activity (Mus musculus [6]): inactive
- Time (Mus musculus [7]): 0.5 h
- TD50 [8]: 180 mg/kg
- Time (Mus musculus [9]): 0.5 h
- MED50 (Mus musculus [10]): 100 mg/kg
- MED50 (Mus musculus [11]): 100 mg/kg
- Ratio TD50/ED50 (Mus musculus [12]): 1.12
- Ratio TD50/ED50 (Mus musculus [13]): 2.28

Compound: CCC(C(=O)NCc1cccc(C(F)(F)F)c1)N1C(=O)CCC1=O (racemic)
- Activity (Mus musculus [1]): Non-toxic
- Activity (Mus musculus [2]): inactive
- ED50 (Mus musculus [3]): 77.4 mg/kg
- Activity (Mus musculus [4]): Non-toxic
- Activity (Mus musculus [15]): inactive
- Activity (Mus musculus [6]): inactive
- Time (Mus musculus [7]): 0.5 h
- TD50 [8]: 163 mg/kg
- Time (Mus musculus [9]): 0.5 h
- MED50 (Mus musculus [10]): 100 mg/kg
- Ratio TD50/ED50 (Mus musculus [13]): 2.12

Compound: CC(C(=O)NCc1ccc(Cl)cc1)N1C(=O)CCC1=O (racemic)
- Activity (Mus musculus [1]): Non-toxic
- Activity (Mus musculus [2]): inactive
- ED50 (Mus musculus [3]): 43.6 mg/kg
- Activity (Mus musculus [4]): Non-toxic
- ED50 (Mus musculus [5]): 91.8 mg/kg
- Activity (Mus musculus [6]): inactive
- Time (Mus musculus [7]): 0.5 h
- TD50 [8]: 228 mg/kg
- Time (Mus musculus [9]): 0.5 h
- MED50 (Mus musculus [10]): 100 mg/kg
- MED50 (Mus musculus [11]): 100 mg/kg
- Ratio TD50/ED50 (Mus musculus [12]): 2.48
- Ratio TD50/ED50 (Mus musculus [13]): 5.23

Compound: CC(C(=O)NCc1ccc(C(F)(F)F)cc1)N1C(=O)CCC1=O (racemic)
- Activity (Mus musculus [1]): Non-toxic
- Activity (Mus musculus [2]): inactive
- ED50 (Mus musculus [3]): 54.5 mg/kg
- Activity (Mus musculus [4]): Non-toxic
- ED50 (Mus musculus [5]): 80 mg/kg
- Time (Mus musculus [7]): 0.5 h
- TD50 [8]: 143 mg/kg
- Time (Mus musculus [9]): 2 h
- MED50 (Mus musculus [11]): 100 mg/kg
- Ratio TD50/ED50 (Mus musculus [12]): 1.78
- Activity (Mus musculus [16]): inactive
- MED50 (Mus musculus [14]): 100 mg/kg
- Ratio TD50/ED50 (Mus musculus [13]): 2.62

Compound: CC(C(=O)NCc1ccccc1)N1C(=O)CCC1=O (racemic)
- Activity (Mus musculus [1]): Non-toxic
- Activity (Mus musculus [2]): inactive
- Activity (Mus musculus [4]): Non-toxic
- Activity (Mus musculus [6]): inactive
- Time (Mus musculus [7]): 0.5 h
- Time (Mus musculus [9]): 0.5 h
- MED50 (Mus musculus [10]): 100 mg/kg
- MED50 (Mus musculus [11]): 100 mg/kg
